# Rows were chosen to be rich in hits. Some 2.6% of all compounds tested hit in one or more screens of this group.
# SENP1 inh: blocks the human SENP1 SUMO protease catalytic domain. 0.21% of 360,000 active. AID 624204. Q9P0U3. recombinant SENP1 catalytic domain, CyPet-SUMO1-YPet FRET cleavage. inhibition, % at 10 µM;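 active = inhibition at least 30% at 10 µM, raw YFP signal under a set limit, fluorescence ratio 0.5 to 1.5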;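 also: 0% = enzyme with DMSO and 100% = no enzyme wells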
#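 Compound: 10 µM single point, 0.5% DMSO; Test system: hSENP1 catalytic domain, recombinant; Timing: 50 min reaction at room temperature; Technique: FRET, CFP and YFP emission; Control set: no-enzyme wells low, DMSO-plus-enzyme wells high control.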
# SENP6 inh: inhibitors of human SENP6 protease | Recombinant SENP6 catalytic domain, aminoluciferin luminescence | inhibition, % at 10 µM | AID 2599 | Q9GZR1 | 1.8% of 330,000 active;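 active = inhibition above about 50% at the single tested dose, limit read from the data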;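 also: plate controls were DMSO wells with enzyme for no effect and DMSO wells lacking enzyme for full effect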
# Target sequence (Q9GZR1 628-1112 limits assumed): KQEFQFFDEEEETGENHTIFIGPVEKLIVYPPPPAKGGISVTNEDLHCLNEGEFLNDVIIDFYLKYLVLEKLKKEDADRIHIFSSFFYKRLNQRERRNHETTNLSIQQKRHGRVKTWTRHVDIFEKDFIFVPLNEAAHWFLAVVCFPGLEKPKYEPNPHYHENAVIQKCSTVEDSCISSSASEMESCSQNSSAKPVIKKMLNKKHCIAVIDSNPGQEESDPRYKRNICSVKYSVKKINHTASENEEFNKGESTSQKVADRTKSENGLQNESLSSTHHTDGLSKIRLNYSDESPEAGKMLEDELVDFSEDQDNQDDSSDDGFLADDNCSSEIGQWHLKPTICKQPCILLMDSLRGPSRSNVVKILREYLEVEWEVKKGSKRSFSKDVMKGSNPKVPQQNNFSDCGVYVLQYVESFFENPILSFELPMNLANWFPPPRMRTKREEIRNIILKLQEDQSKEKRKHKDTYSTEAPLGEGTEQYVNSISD
# UCH37 DUB inh: blocks the human deubiquitinase UCH37; purified proteasome/UCH37, Ub-AMC cleavage fluorescence; inhibition, % (test concentration not listed); 0.33% of 330,000 active; AID 588478;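 active = mean inhibition over replicate wells above about 20%, limit read from the data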;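 also: 0% = compound-free wells with enzyme and 100% = wells lacking proteasome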
#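 System: Proteasome-associated human UCH37 deubiquitinase; Input: 0.15 nM proteasome in added enzyme buffer; Also added: Ub-AMC substrate from 1 µM stock; Incubation: 30 min compound-proteasome preincubation then 25 min substrate reaction, room temperature; Detection: fluorescence, ex 355 nm, em 460 nm; Read-out: % inhibition of Ub-AMC cleavage fluorescence; Benchmarks: no-proteasome and no-compound wells.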
# SENP7 inh: SENP7 protease inhibition. Q9BQF6. recombinant SENP7, Z-RLRGG-aminoluciferin luminescence, 40 min. inhibition, % at 5 µM. 1.5% of 330,000 active;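 active = inhibition above about 50% at the single test dose, limit read from the data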;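 also: plate controls were DMSO with enzyme for no effect and no enzyme buffer wells for full effect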
# SENP8 block-1: inhibitors of human SENP8 protease; Q96LD8; purified SENP8, Z-RLRGG-aminoluciferin cleavage, luminescence; inhibition, % at 10 µM; 1.2% of 330,000 active; in the data active = inhibition above about 50%
# SENP8 block-2: inhibitors of human SENP8 protease | Q96LD8 | recombinant SENP8, Nedd8 substrate fluorescence | inhibition, % at 20 µM | 0.64% of 360,000 active; in the data active = inhibition mostly above about 40%, no sharp cut-off; inactive = mostly below about 27%
# SENP8 confirm: human SENP8 inhibition, confirmed | shares compounds with SENP7 inh | 40% of 6,200 active | inhibition, % at 12.5 µM | Recombinant SENP8, Z-RLRGG-aminoluciferin luminescence, 60 min;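 active = mean inhibition across replicates above about 50%, limit read from the data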
# SENP6 confirm: human SENP6 inhibition, confirmed | shares compounds with SENP7 inh | AID 488915 | 58% of 6,200 active | recombinant SENP6, Z-RLRGG-aminoluciferin luminescence | inhibition, % at 12.5 µM
# SENP7 conf: human SENP7 inhibition, confirmed; shares compounds with SENP7 inh; recombinant SENP7, Z-RLRGG-aminoluciferin luminescence, 40 min; inhibition, % at 12.5 µM; 69% of 6,200 active
# Casp3 select: selectivity test for SENP inhibitors: human caspase-3 inhibition | shares compounds with SENP7 inh | purified caspase-3, Z-DEVD-aminoluciferin luminescence, 60 min | inhibition, % at 12.5 µM | 60% of 6,200 active | AID 488918;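 active = mean inhibition above about 50%, limit read from the data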;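 also: plate controls were enzyme with DMSO for no effect and wells without caspase-3 for full effect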
# SENP luc ctr: luminescence interference (SENP counter-screen). shares compounds with SENP7 inh. Pre-incubated SENP8/Z-RLRGG-aminoluciferin, luciferase luminescence interference. inhibition, % at 12.5 µM. 39% of 6,200 active;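 active = mean inhibition above about 50% when retested at one dose, limit read from the data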;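 also: plate controls were DMSO wells with completed reaction for no effect and substrate without enzyme for full effect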
# * marks the source's active call; other numbers are inactive results; i = inactive; x = no result given; ! = not confirmed by another sample.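 The calls were made as follows, unless noted: active = mean inhibition above about 50% in the one-dose retest (limit read from the data); inactive = the rest.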
SMILES,SENP1 inh,SENP6 inh,UCH37 DUB inh,SENP7 inh,SENP8 block-1,SENP8 block-2,SENP8 confirm,SENP6 confirm,SENP7 conf,Casp3 select,SENP luc ctr
COc1ccc(C(=O)Nc2ccccc2C(=O)N/N=C/c2cccc3ccccc23)cc1,5,60*,x,63*,4,-30,-11,22,42,45,2
Cc1ccc(C(=O)Nc2cccc(-c3ccc(N4CCOCC4)nn3)c2)cc1[N+](=O)[O-],0,67*,3,63*,50*,-6,-6,-4,-4,7,6
O=C(Nc1ccc(Cl)cc1)Nc1ccccc1CC[N+](=O)[O-],-5,-2,3,-7,-9,9,x,x,x,x,x
COc1cc([N+](=O)[O-])cc(C=NNC(=O)Cn2cncn2)c1O,x,x,15,x,x,x,x,x,x,x,x
COc1cc([N+](=O)[O-])cc(/C=N/NC(=O)c2cc(-c3ccccc3)nc3ccccc23)c1O,50,8,x,-2,-7,6,x,x,x,x,x
COc1ccc(C(=O)O/N=C(\N)c2ccncc2)cc1OC,1,-6,2,3,-5,24,x,x,x,x,x
O=S(=O)(NN=C1CC(c2ccccc2)Oc2ccccc21)c1ccccc1 (centres undefined),x,x,4,x,x,x,x,x,x,x,x
S=C(NN=Cc1ccccc1Cl)Nc1ccccc1,x,x,3,x,x,x,x,x,x,x,x
COc1ccc(-c2csc(NC3OC(=O)c4c3ccc(OC)c4OC)n2)cc1OC (centres undefined),1,-20,6,-13,-14,12,x,x,x,x,x
CN(C)c1ccc(/C=C/C(=O)c2cccc(Br)c2)cc1,-23,52*,-2,27,18,-38,37,38,28,21,13
Fc1ccccc1-c1nc(-c2ccncc2)no1,2,85*,x,84*,77*,15,82*,84*,98*,90*,72*
Cn1c(-c2ccc3c(c2)OCO3)cc(=O)c2ccccc21,0,-13,-35,0,-9,8,x,x,x,x,x
Nc1nonc1-n1nnc(C(=O)NN=Cc2cccc(O)c2)c1CN1CCCC1,x,x,3,x,x,x,x,x,x,x,x
C/C(C=NNC(=O)Cc1cccs1)=C\c1ccccc1,x,x,3,x,x,x,x,x,x,x,x
O=C(O)COc1ccc(Br)cc1C=NNc1ccccn1,x,x,8,x,x,x,x,x,x,x,x
Cc1nc2cc(NC(=O)Nc3ccccc3Cl)ccc2n1C,1,88*,1,97*,93*,6,86*,92*,99*,94*,91*
COc1ccc(NC(=O)Nc2nccs2)cc1,1,74*,-2,56*,32,4,39,41,80*,77*,63*
COc1ccc(C=NOCC(=O)NC(c2ccccc2)c2ccccc2)cc1OC,x,x,2,x,x,x,x,x,x,x,x
Cc1nn(-c2ccccc2)c(N2CCCC2)c1C=NNC(=O)c1cc(-c2cccnc2)nc2ccccc12,x,x,6,x,x,x,x,x,x,x,x
C/C(=N\NC(=O)c1cc2ccccc2cc1O)c1cccs1,25,93*,x,89*,86*,-45,12,94*,101*,96*,34
O=C(NCCc1ccc(C(F)(F)F)cc1)C1COc2ccccc2O1 (centres undefined),1,-6,5,-11,-12,6,x,x,x,x,x
O=C(N/N=C/c1ccc(Cl)cc1Cl)c1cccc(F)c1,1,89*,x,88*,77*,20,-6,10,33,32,7
COc1ccc(CCNC(=O)CCNS(=O)(=O)c2cccc3nonc23)cc1OC,1,-11,7,80*,-1,0,0,7,8,2,1
Cc1cccc(NCc2nc3ccccc3n2Cc2ccccc2)c1,3,58*,1,27,23,-1,29,26,58*,25,35
Nc1ccc2oc(-c3cccc(Br)c3)nc2c1,-4,90*,-69,90*,82*,-428,58*,82*,98*,74*,45
SMILES,SENP1 inh,SENP6 inh,UCH37 DUB inh,SENP7 inh,SENP8 block-1,SENP8 block-2,SENP8 confirm,SENP6 confirm,SENP7 conf,Casp3 select,SENP luc ctr
CSc1ncccc1C(=O)OCC(=O)c1cc(C)n(C)c1C,-2,54*,1,37,37,1,14,46,82*,73*,45
O=C(Oc1ccc(-c2cnc3ccccc3n2)cc1)c1ccco1,1,88*,-5,98*,92*,3,76*,83*,94*,87*,42
Cc1cccc(/C(N)=N/OC(=O)CCC2CCCCC2)c1,0,83*,3,32,-4,11,67*,90*,98*,86*,83*
Oc1ccc(/C=N/N2CCCCC2)c(O)c1O,38*,56*,x,11,20,52*,-4,8,5,3,1
CC(=O)c1sc(NC(=O)c2ccccc2F)nc1C,4,83*,7,87*,83*,3,86*,84*,97*,93*,85*
COc1ccc(C=NN2CCN(c3ccccc3)CC2)cc1Br,x,x,6,x,x,x,x,x,x,x,x
Cc1nc2ccc(NC(=O)c3ccc4ccccc4n3)cc2s1,1,3,3,71*,6,1,11,12,40,51*,5
CN1CC(=NS(=O)(=O)c2ccccc2)N(C)C1=O,x,x,6,x,x,x,x,x,x,x,x
COc1nsnc1NS(=O)(=O)c1ccc(NC(=S)NC(=O)c2cccnc2)cc1,1,54*,5,30,24,16,55*,51*,82*,84*,55*
Cc1ccsc1C=NNC(=O)C1C(=O)NCC1c1ccccc1 (centres undefined),x,x,4,x,x,x,x,x,x,x,x
COc1ccc(C(=O)C(C#N)=NNc2cccc([N+](=O)[O-])c2)cc1,x,x,8,x,x,x,x,x,x,x,x
COc1cccc(NC(=O)Nc2ccc3c(c2)OCO3)c1,1,73*,0,79*,55*,-3,54*,51*,84*,74*,71*
O=C(Nc1cccc(Cl)c1)Nc1ccc2c(c1)OCO2,17,83*,1,75*,61*,23,28,77*,94*,56*,21
